Experimental data from different studies.
Protocols differ between the studies behind these lines.
Cell line: HepG2
Observed: cell growth or viability

Compound | method | time | CC50 [µM]
N=C(CC(O)c1cc2cccnc2c2cccnc12)Nc1ccc(F)cc1 (centres unmarked) | neutral red | 24 h | 265
c1cc(-c2ccc3ncnc(Nc4ncco4)c3c2)nc(N2CCOCC2)n1 | MTT | 48 h | 26
CC(C)N(c1ccc(C#N)cc1)c1ccc(NC(=O)CN(C)c2ccccc2N2CCCC2=O)cn1 | ATP luminescence | 48 h | > 40
O=C1c2ccccc2C(=O)c2c(NCCc3ccc(O)cc3)ccc(NCCc3ccc(O)cc3)c21 | ATP luminescence | 72 h | 16.1
CN(CC(=O)Nc1ccc(N(C)c2ccc(Cl)c(Cl)c2)cc1)c1ccccc1N1CCCC1=O | ATP luminescence | 48 h | > 40
C[n+]1cc2c3c(ccc2c2ccc4cc5c(cc4c21)OCO5)OCO3 | ATP luminescence | 72 h | 9.44
CCC(C)N(c1ccc(C)cc1)c1ccc(NC(=O)CN(C)c2ccccc2N2CCCC2=O)cc1 (centres unmarked) | ATP luminescence | 48 h | > 40
Clc1ccc(Nc2ncnc3ccc(-c4cccc(N5CCOCC5)c4)cc23)cc1Cl | MTT | 48 h | > 40
CC(=O)OC[C@H]1O[C@@H]([S-])[C@H](OC(C)=O)[C@@H](OC(C)=O)[C@@H]1OC(C)=O.CCP(CC)CC.[Au+] | ATP luminescence | 72 h | 9.81
N=C(CC(O)c1nc2ccccc2c2ccccc12)Nc1ccc(F)cc1 (centres unmarked) | neutral red | 24 h | 48.5
Cc1ccc(Nc2ncnc3ccc(-c4cccc(N5CCOCC5)c4)cc23)cc1 | MTT | 48 h | 19
CCCCCCNc1nc(NC2CCN(C)CC2)c2cc(OC)c(OC)cc2n1 | ATP luminescence | 72 h | 2.03
CCCCN(c1ccc(C)cc1)c1ccc(NC(=O)CN(C)c2ccccc2N2CCCC2=O)cc1 | ATP luminescence | 48 h | > 40
CN1CCN(c2cccc(-c3ccc4ncnc(Nc5ccc(Cl)c(C(F)(F)F)c5)c4c3)c2)CC1 | MTT | 48 h | 15
CN(CC(=O)Nc1ccc(N(C)c2ccc(Cl)cc2)c(Cl)c1)c1ccccc1N1CCCC1=O | ATP luminescence | 48 h | > 40
c1cc(-c2ccc3ncnc(NC4CCOCC4)c3c2)cc(N2CCOCC2)c1 | MTT | 48 h | 26
N=C(CC(O)c1ccnc2c1ccc1ccccc12)Nc1ccc(F)cc1 (centres unmarked) | neutral red |  | 33.3
